High-throughput results: PubChem BioAssay, several laboratories
PPC-1+TRAIL kill – compounds killing PPC-1 cancer cells with TRAIL present (potentiator screen, no TRAIL-free arm); 220,000 compounds, 0.41% hits; AID 1443; cell killing (% activity), % at 4 µM or 5 µM; PPC-1 cells + TRAIL, ATPLite viability luminescence;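 active = cell killing above 50% in the first pass at 4 µM, then a duplicate retest at 5 µM averaging 50% or more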;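 also: plate controls were cells with TRAIL plus DMSO for no effect and medium-only wells lacking cells for full effect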
Platelet DG rel – platelet dense granule release activity | inhibition, %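 (compounds screened at 7.5 µM in platelet-rich plasma)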 | 300,000 compounds, 0.22% hits | human platelet-rich plasma, SFLLRN dense granule ATP release, luminescence;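 active = mean replicate score, as percent of positive control, at or above 50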
TRAIL sens C8 – caspase-8 TRAIL sensitization; NB7+C8 cells + TRAIL, ATPlite viability luminescence; inhibition (viability loss, TRAIL sensitization), % at 10 µM; 360,000 compounds, 1% hits; AID 624354;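 active = compounds causing at least 50% loss of cell viability in the single-dose screen, relative to plate controls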
FLuc act counter – firefly luciferase counter-screen for stimulation assays; P08659; ATPlite luciferase biochemical, luminescence, 10 min; 0 = ATP-free wells, 1 = DMSO control; activation factor at 10 µM; 200,000 tested, under 10 active;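 active = luciferase activation factor, scaled between plate controls, of at least 2 with compound at 10 µM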
Target sequence (P08659 whole entry, looked up): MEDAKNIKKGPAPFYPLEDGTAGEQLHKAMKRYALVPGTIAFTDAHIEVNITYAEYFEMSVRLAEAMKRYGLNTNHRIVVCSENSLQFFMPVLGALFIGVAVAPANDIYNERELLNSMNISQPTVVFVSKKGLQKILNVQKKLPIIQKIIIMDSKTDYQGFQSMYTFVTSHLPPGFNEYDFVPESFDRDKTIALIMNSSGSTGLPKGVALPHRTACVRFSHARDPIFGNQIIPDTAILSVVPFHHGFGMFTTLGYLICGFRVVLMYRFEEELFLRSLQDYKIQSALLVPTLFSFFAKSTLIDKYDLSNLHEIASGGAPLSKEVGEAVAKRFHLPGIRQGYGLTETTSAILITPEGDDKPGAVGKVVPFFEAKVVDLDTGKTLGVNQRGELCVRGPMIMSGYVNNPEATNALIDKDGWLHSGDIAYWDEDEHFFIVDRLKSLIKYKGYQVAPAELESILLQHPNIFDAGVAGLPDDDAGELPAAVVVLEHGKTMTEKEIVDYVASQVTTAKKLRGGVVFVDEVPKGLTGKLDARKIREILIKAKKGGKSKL
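System: Luciferase/luciferin detection reagent, cell-free biochemical luciferase assay | Medium: PBS buffer for ATP | Dosing: Test compounds dosed from 2 mM stocks in 100% DMSO | Timing: 10 min at ambient temperature | Signal: Luminescence measurement of luciferase light output | Evaluation: Luciferase activation, seen as luminescence increase over controls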
FLuc inhib CS – Photinus pyralis luciferase inhibition counter-screen; ATPLite firefly luciferase biochemical luminescence, 10 min; 200,000 compounds, 1.5% hits; P08659; AID 1006; inhibition, % at 10 µM;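 active = inhibition above about 50% when tested at 10 µM, limit read from the data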
Numbers without * were called inactive; nt = not tested or not shown. In the library only some 1.6% were active in any assay of this set; here they are far more common.

SMILES	PPC-1+TRAIL kill	Platelet DG rel	TRAIL sens C8	FLuc act counter	FLuc inhib CS
O=C1C=C(c2c(O)ccc3ccccc23)c2ccccc2C1=O	nt	nt	86*	nt	nt
CCS(=O)(=O)Nc1ccc(-c2nnc(SCC(=O)OC)o2)cc1	15	50*	-3	1	-2
CC(=O)Nc1ccc(NC(=O)Nc2ccccc2C)cc1	23	22	-2	0.9	7
O=C(NOCc1ccccc1)c1ccc(Cl)cc1	nt	nt	51*	nt	nt
Cc1occc1C(=O)Nc1sccc1C(N)=O	nt	-7	0	nt	nt
O=C(Nc1ccc(N2CCCC2)cc1)c1cccc(F)c1	23	8	12	0.4	59*
COc1cccc(CNC(=O)[C@@H]2CCCN2C(=O)[C@H]2CCCCN2C(=O)c2cccs2)c1	nt	nt	3	nt	nt
COc1ccc(C(=O)Nc2ccccc2C(=O)Nc2ccncc2)cc1	nt	10	65*	nt	nt
Cn1cc(/C=C2/SC(=O)N(c3ccccc3)C2=O)c2ccccc21	7	3	-1	1	-2
CN(CCC#N)c1ccc(/C=C(\C#N)c2ccccn2)cc1	15	32	84*	0.1	88*
CC(C)c1ccc(/C=C/C(=O)O)cc1	13	2	5	nt	nt
N#CCc1ccc(OCCCN2CCC(C(O)(c3ccccc3)c3ccccc3)CC2)cc1	nt	nt	-8	nt	nt
Cc1ccc(C(=O)NCCc2csc(-c3cccnc3)n2)cc1	38	-1	43	0.3	68*
O=c1oc(-c2ccco2)nc2sc3c(c12)CCCC3	-3	-4	21	0.2	79*
O=c1cc(COc2ncnc3c(Cl)cc(Cl)cc23)nc2sccn12	6	52*	2	nt	nt
Nc1ccn([C@@H]2O[C@H](CO)[C@@H](O)[C@@H]2O)c(=O)n1	18	-2	-3	1	-3
Cn1cccc1/C=C1\SC(=O)N(c2ccccc2)C1=O	14	-12	28	0.5	52*
CCCCNC(=O)C(=O)Nc1ccc2c(c1)N(S(=O)(=O)c1cccs1)CCC2	nt	nt	16	nt	nt
Cc1ccccc1NC(=O)CSc1ccc(-c2cccnc2)nn1	nt	-3	14	nt	nt
O=C1c2ccc3c4c(ccc(c24)C(=O)N1c1cccc(O)c1)C(=O)N(c1cccc(O)c1)C3=O	16	7	49*	nt	nt
O=C(/C=C/c1cccc(Cl)c1)c1ccc([N+](=O)[O-])o1	nt	6	68*	nt	nt
CCc1nc2ccc(C(=O)NCC3CCCCC3)cn2c1N(C)Cc1ccc(OC)cc1	nt	nt	5	nt	nt
Cc1ccc(NC(=O)c2ccc(OC(=O)c3cc4ccccc4o3)cc2)cc1	9	-4	35	1	-2
Cc1c(-c2ccccn2)c(=O)[nH]n1-c1ccc(F)cc1	43	-3	32	0.4	61*
CC[C@H]1CN2CCc3cc(OC)c(OC)cc3C2C[C@@H]1C[C@H]1NCCc2cc(OC)c(OC)cc21 (stereo partly drawn)	nt	nt	56*	nt	nt
SMILES	PPC-1+TRAIL kill	Platelet DG rel	TRAIL sens C8	FLuc act counter	FLuc inhib CS
COc1ccc(-c2cc(-c3ccc(OC)cc3)c(C#N)c(SC)n2)cc1	3	1	10	1.1	-5
COc1ccc(CN=C2Nc3ccccc3CS2)cc1	32	0	14	0.5	53*
CC(C)NC(=O)C1(C)CN(S(C)(=O)=O)CC(=O)N1C1CC1 (stereo not drawn)	nt	nt	4	nt	nt
COc1ccc(/C=C/C(=O)c2ccccn2)cc1	6	21	-1	0	96*
Cc1cccc(Sc2c([N+](=O)[O-])ncn2C)c1	14	-1	-6	0.5	52*
Cc1cccc(-n2ncc3c(NCCCO)ncnc32)c1	33	-11	33	0.5	53*
O=C(Nc1cccnc1)c1cc(-c2ccccc2)on1	17	-5	8	0.3	65*
CCCCCNC(=O)C(CCc1ccccc1)n1c(=O)c(-c2ccccc2)nc2ccccc21 (stereo not drawn)	nt	nt	2	nt	nt
O=C(COC(=O)c1n[nH]c2ccccc12)NC(=O)NC1CCCC1	-16	nt	-17	1.1	-6
Cc1cccnc1C(NC(=O)C1CCN(Cc2cn(C)c3ccccc23)CC1)c1ccc(Cl)cc1 (stereo not drawn)	nt	nt	12	nt	nt
Nc1[nH]c(N=NC(=O)c2ccc(F)cc2)c2ccccc12	27	13	35	0.4	55*
